Screening data as filed in PubChem.
This is a sample that favours compounds with a hit; in the whole collection about 1.9% have one here.
PLC-gamma1 inh: PLC-gamma1 (human) inhibition, primary screen; P19174; purified PLC-gamma1, fluorogenic substrate, fluorescence; inhibition, % at 12.2 µM; actives 0.84% (n = 370,000); AID 720700; in the data active = inhibition above about 9.5%
Target sequence (P19174 whole entry, looked up): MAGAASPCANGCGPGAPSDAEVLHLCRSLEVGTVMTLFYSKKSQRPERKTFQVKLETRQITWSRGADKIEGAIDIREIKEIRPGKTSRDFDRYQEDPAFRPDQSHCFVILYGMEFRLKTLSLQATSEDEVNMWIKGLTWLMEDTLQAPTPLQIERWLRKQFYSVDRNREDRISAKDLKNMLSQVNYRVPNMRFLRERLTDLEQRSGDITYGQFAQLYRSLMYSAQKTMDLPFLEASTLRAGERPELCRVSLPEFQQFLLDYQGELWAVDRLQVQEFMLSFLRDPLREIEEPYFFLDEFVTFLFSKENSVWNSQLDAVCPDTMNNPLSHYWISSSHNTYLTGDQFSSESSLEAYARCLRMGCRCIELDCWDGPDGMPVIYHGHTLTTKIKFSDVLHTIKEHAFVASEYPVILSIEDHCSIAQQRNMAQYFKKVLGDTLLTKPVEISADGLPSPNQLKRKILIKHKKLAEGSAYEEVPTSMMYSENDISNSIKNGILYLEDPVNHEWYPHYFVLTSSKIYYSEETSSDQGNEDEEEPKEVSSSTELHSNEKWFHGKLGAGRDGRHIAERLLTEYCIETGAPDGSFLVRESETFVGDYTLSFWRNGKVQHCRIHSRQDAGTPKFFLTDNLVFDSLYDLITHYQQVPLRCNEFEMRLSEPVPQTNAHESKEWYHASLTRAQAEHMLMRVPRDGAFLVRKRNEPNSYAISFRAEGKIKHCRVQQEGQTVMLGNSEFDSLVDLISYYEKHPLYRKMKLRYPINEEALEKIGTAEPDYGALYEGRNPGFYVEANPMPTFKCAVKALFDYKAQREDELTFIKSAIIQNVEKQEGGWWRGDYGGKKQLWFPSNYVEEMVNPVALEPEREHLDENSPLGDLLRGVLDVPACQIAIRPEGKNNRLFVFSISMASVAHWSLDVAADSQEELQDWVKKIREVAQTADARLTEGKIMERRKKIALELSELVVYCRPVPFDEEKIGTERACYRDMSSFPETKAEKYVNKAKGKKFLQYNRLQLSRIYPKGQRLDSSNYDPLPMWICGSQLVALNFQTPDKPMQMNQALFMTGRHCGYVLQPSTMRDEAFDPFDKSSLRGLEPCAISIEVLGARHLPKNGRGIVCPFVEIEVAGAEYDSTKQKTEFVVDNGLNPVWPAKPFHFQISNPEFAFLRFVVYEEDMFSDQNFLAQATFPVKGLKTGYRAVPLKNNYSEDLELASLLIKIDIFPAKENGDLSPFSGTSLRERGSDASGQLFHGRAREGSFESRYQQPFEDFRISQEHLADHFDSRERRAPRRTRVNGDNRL
Tb MetRS inh: Trypanosoma brucei MetRS inhibition; actives 0.4% (n = 360,000); inhibition, % at 11.9 µM; purified T. brucei MetRS, ATP depletion, Kinase-Glo luminescence;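 active = inhibition above a per-plate cutoff of the control wells' mean inhibition plus 3 SD, cut at about 5.5% in these data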;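 also: 0% = DMSO wells median and 100% = median of wells with control inhibitor compound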
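Dosing: 11.9 µM compound single dose, 0.9% DMSO; Assay system: purified T. brucei MetRS enzyme; Measured by: Kinase-Glo luciferase luminescence reporting remaining unconsumed ATP; Schedule: 15 min plus 2 h at 25 °C.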
DAGLB inhibitor: blocks human DAGLB lipase activity. Q8NCG7. HEK293T DAGLB membrane lysate, EnzChek fluorogenic substrate. inhibition, % at 5.17 µM. actives 0.059% (n = 340,000); in the data active = inhibition above about 34%;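 also: 0% = enzyme with vehicle and 100% = wells lacking enzyme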
HGIII-sPLA2 inh: Inhibits HGIII-sPLA2 liposome hydrolysis, primary screen; Q9NZ20; QFRET BODIPY PC-A2 liposome hydrolysis, fluorescence; inhibition, % at 12.2 µM; actives 0.56% (n = 370,000);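 active = inhibition above mean plus 3 SD of compounds lying within the high and low control bounds, cut at about 19% in these data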;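 also: 0% = median of test compound wells and 100% = no enzyme DMSO wells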
PLCb3 inh: blocks human PLC-beta3 enzyme activity; Q01970; Purified PLC-beta3, fluorogenic substrate, fluorescence; inhibition, % at 12.2 µM; actives 0.18% (n = 370,000); AID 720704; in the data active = inhibition above about 11%;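 also: 0% = median of compound wells on plate and 100% = full blocker control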
hGIII sPLA2 conf: human GIII-sPLA2 inhibition, confirmation; shares compounds with HGIII-sPLA2 inh; recombinant hGIII-sPLA2, BODIPY PC-A2 QFRET fluorescence; inhibition, % at 12.2 µM; actives 34% (n = 2,000);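 active = mean inhibition across triplicates above the hit cutoff set in the earlier primary screen, cut at about 19% in these data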;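 also: 0% = enzyme with DMSO and 100% = DMSO wells lacking enzyme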
BODIPY interf: counter-screen for HGIII-sPLA2 inhibitors: 535nm fluorescence interference | actives 8.5% (n = 2,000) | shares compounds with HGIII-sPLA2 inh | BODIPY FL product fluorescence interference, QFRET | inhibition, % at 12.2 µM;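 active = average inhibition above the solvent-only control mean plus 3 SD, cut at about 6% in these data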;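 also: 0% = DMSO with substrate plus product and 100% = DMSO with substrate alone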
BODIPY interf DR: interferes with 535nm fluorescence in dose response counter-screen; shares compounds with HGIII-sPLA2 inh; BODIPY FL product fluorescence interference, cell-free; IC50, µM; 240 tested, under 10 active;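 active = IC50 at or below 10 µM; inactive = IC50 above 10 µM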
An asterisk follows results filed as active; i = inactive; . = no result given.

SMILES | PLC-gamma1 inh | Tb MetRS inh | DAGLB inhibitor | HGIII-sPLA2 inh | PLCb3 inh | hGIII sPLA2 conf | BODIPY interf | others
O=C(CSCc1c(F)cccc1Cl)NNC(=S)NC1CCCCC1 | 0.4 | 0.6 | -1.3 | 20.7* | -4.5 | 10.7 | 1.6
COC(=O)Cn1c2ccccc2c(=O)n1C(C)C | -52.8 | -1.4 | . | 20.3* | -72.5 | 1.3 | 1.4
COc1ccc(/C(C)=N/NC(=S)NCCc2ccccc2)c(O)c1 | -38.5 | -0.4 | 2.0 | 44.2* | -71.2 | 7.3 | 8.2*
COCCNC(=S)N/N=C(\C)c1ccccc1O | -2.0 | -0.7 | -3.5 | 42.8* | -12.6 | 22.5* | 2.1
Cc1cc(Nc2ccc(OC(F)F)cc2)cc(=O)n1-c1ccc(OC(F)F)cc1 | -7.0 | . | . | -15.3 | -8.4 | . | .
COC(=O)C1=C(C)Nc2ncnn2C1c1ccccn1 (stereo not given) | 1.5 | -0.2 | 3.5 | -0.1 | 4.2 | . | .
CCN(CC)S(=O)(=O)c1ccc(Cl)c(NC(=O)COc2ccc3c(C)cc(=O)oc3c2)c1 | -0.2 | -0.7 | 0.9 | 20.6* | -0.9 | -2.0 | -11.7
CC(C)(C)NC(=S)NCCc1ccccc1 | -0.7 | 1.2 | -0.4 | 20.1* | 2.7 | 24.1* | -4.6
Cc1ccc(C(=O)NC(=S)/C=C2\N(C)c3ccccc3C2(C)C)cc1 | -31.9 | -0.7 | 13.6 | 29.6* | -42.0 | 44.9* | 1.6 | BODIPY interf DR=>122
CCCS(=O)(=O)c1c(S(=O)(=O)CCC)c2cnccn2c1C(=O)c1ccc(F)cc1 | -5.2 | -1.2 | 3.3 | 19.3* | -2.9 | 2.9 | -9.9
CC(=O)NC1CCCCN(C)C1=O (stereo not given) | -2.0 | . | . | 5.7 | 0.4 | . | .
CCCNS(=O)(=O)c1ccc(CCC(=O)N2CCN(CC)CC2)cc1 | -1.3 | -0.7 | -1.1 | 20.9* | -0.1 | -2.3 | -6.8
CC(C)c1ccc(NC(=O)Nc2nc(C(N)C3CCCCC3)cs2)cc1 (stereo not given) | 7.3 | -0.3 | . | 6.8 | 6.3 | . | .
NNc1nc2c(Cl)c(Cl)ccc2s1 | -5.3 | 0.0 | -0.8 | 23.6* | -8.1 | 19.2 | 13.4*
CCn1c(CSCc2ccc(C)cc2)n[nH]c1=S | 0.6 | 0.0 | -2.7 | 29.9* | -5.7 | 25.0* | 2.5
C=CCNC(=S)NNC(=O)c1cccn(Cc2ccc(Cl)c(Cl)c2)c1=O | -16.9 | 0.1 | 4.2 | 24.7* | -18.8 | 31.1* | -4.8 | BODIPY interf DR=>122
Cc1cc(NS(=O)(=O)c2ccc(N3C(=O)C4C5C=CC(C5)C4C3=O)cc2)nc(C)n1 (stereo not given) | 4.0 | 0.3 | 0.8 | 21.1* | 4.7 | -0.5 | -7.0
CCOc1ccc2[nH]c(C)c(CN3CCCCC3)c(=O)c2c1 | -8.5 | -0.9 | -1.2 | 0.1 | -10.6 | . | .
CCN(CC)C(=O)CC[C@@H]1CC[C@]2(CCCN(Cc3cccs3)C2)O1 | 1.6 | . | . | 3.5 | 1.0 | . | .
COC(=O)N/N=C/c1c(C)nn(-c2cccc(Cl)c2)c1Cl | -1.5 | 0.5 | 0.1 | 20.0* | -1.4 | 5.0 | -6.1
Cc1ccc(S(=O)(=O)Nc2ccc(S(=O)(=O)Nc3cc(C)nc(C)n3)cc2)cc1 | 4.6 | 1.8 | 1.1 | -8.3 | -1.1 | . | .
C#CCNC(=O)C[C@H]1C[C@@]2(C(=O)OC)C(=C[C@H](C(C)C)O[C@@H]2C2CC2)N(Cc2ccc(Cl)cc2Cl)C1=O | 1.1 | . | . | -0.1 | 1.9 | . | .
CC(C)Cn1c(/C=N/Nc2nc3ccccc3[nH]2)nc2ccccc21 | -18.4 | -0.1 | 3.5 | 28.7* | -18.3 | 39.0* | -8.3
CCS(=O)(=O)N1CCC(C(=O)NCc2cccnc2)CC1 | -0.2 | -0.5 | -2.5 | 20.5* | -3.7 | -1.9 | -1.6
Cc1noc(C)c1C(=O)Nc1ccccc1N1CCOCC1 | 0.8 | -0.1 | 2.5 | 6.7 | -4.9 | . | .
SMILES | PLC-gamma1 inh | Tb MetRS inh | DAGLB inhibitor | HGIII-sPLA2 inh | PLCb3 inh | hGIII sPLA2 conf | BODIPY interf | others
CCOC(=O)NC(NC(=S)Nc1ccc(OCC)cc1)C(Cl)(Cl)Cl (stereo not given) | 1.6 | -0.2 | 6.4 | 23.9* | -0.2 | 9.4 | -5.5
COC(=O)C1=C(C)NC(C)=C(C(=O)OC)C1c1ccccn1 | -70.9 | -0.5 | 1.7 | 22.1* | -107.8 | 2.8 | -4.9
CCOC(=O)NN1C(=O)c2ccccc2NC1c1ccc(OC)cc1 (stereo not given) | i | -1.1 | -1.6 | 21.2* | i | 3.8 | -6.5
S=C(NCC1CCCCC1)Nc1ccc(Oc2ccccc2)cc1 | 1.0 | -0.7 | -11.0 | 2.8 | 1.9 | . | .
Cc1ccc(C)c(-n2cc[nH]c2=S)c1 | 1.6 | 0.7 | 0.8 | 19.6* | 0.1 | 8.2 | -4.5
CCCCS(=O)(=O)NCC1CCN(C(=O)C(=O)c2cc3ccccc3o2)CC1 | -3.5 | . | . | -0.8 | 0.2 | . | .
CCNC(=S)NNC(=O)c1cccn(Cc2ccc(Cl)cc2Cl)c1=O | -16.4 | 2.4 | 4.4 | 15.6 | -24.1 | . | .
N#Cc1c(SCC(N)=O)nsc1SCc1ccccc1Cl | 0.4 | -0.3 | -2.5 | 4.6 | -4.2 | . | .
CC(=NN1CCN(c2ccccn2)CC1)c1ccccc1O | -2.7 | . | . | -3.4 | 0.6 | . | .
C=CCNC(=S)NNc1nc2c(c(=O)[nH]1)C1(CCCCC1)Cc1ccccc1-2 | -14.5 | -0.2 | -2.9 | 25.3* | -20.5 | 29.3* | 2.1 | BODIPY interf DR=>122
CCO[C@H]1OC(C(=O)N2CCN(Cc3ccc4c(c3)OCO4)CC2)=C[C@@H](c2cn(C(C)=O)c3ccccc23)[C@@H]1CCCO | -2.9 | -0.3 | -1.4 | -51.2 | -3.8 | . | .
Cc1cccc2c1N(CCCOc1ccccc1)C(=O)C2=O | 1.8 | -1.8 | 7.1 | 21.1* | 2.4 | 17.6 | -3.9
Cc1cc(C)nc(NC(=S)N2CCN(c3ncc(C(F)(F)F)cc3Cl)CC2)c1 | 0.1 | . | . | 4.3 | 1.0 | . | .
N#Cc1c(Cl)nsc1NN | -7.9 | 0.6 | 3.0 | 19.6* | -9.3 | 18.6 | 13.7*
COC(=O)c1ccc(C2c3[nH]c4ccccc4c3C[C@H]3C(=O)N(C)CC(=O)N23)cc1 (stereo not given in full) | -8.5 | -0.8 | 1.4 | -9.1 | -14.9 | . | .
COc1cccc(C(=O)NCCCNC(=O)c2ccco2)c1 | -0.9 | -0.5 | 2.5 | 21.5* | -6.2 | 0.7 | -7.8
CCOCCCNC(=O)C1CCN(S(=O)(=O)c2cc3c(cc2Br)CCN3C(=O)CC)CC1 | -1.4 | . | . | 0.1 | 2.8 | . | .
CCCCNC(=O)OC1CCC12CCC(c1ccccc1)CC2 (stereo not given) | 0.7 | . | . | 1.4 | -1.4 | . | .
Nc1nc2c(ncn2[C@@H]2O[C@H](C(=O)N[C@H](Cc3ccccc3)C(=O)NCCCc3ccccc3)[C@@H](O)[C@H]2O)c(=O)[nH]1 | -0.1 | . | . | -3.0 | 2.5 | . | .
CCN(CC(=O)NCc1cccs1)S(=O)(=O)c1cccc(C(C)=O)c1 | 1.3 | -0.3 | 1.4 | 1.1 | 0.1 | . | .
O=C(c1ccc(F)cc1)N1CCN(c2ccccn2)CC1 | -0.1 | -1.1 | -0.4 | 10.4 | -6.8 | . | .
